# Source: ChEMBL document CHEMBL4699636, “Novel 2,7-Diazaspiro[4,4]nonane Derivatives to Inhibit Mouse and Human Osteoclast Activities and Prevent Bone Loss in Ovariectomized Mice without Affecting Bone Formation” (J Med Chem, 2020)
# Calls of active or inactive are those of the source. The rule behind the calls is not given here.
# Columns and labels:
# [1] = Toxicity in mouse peripheral blood cell-derived osteoclasts assessed as reduction in osteoclasts number at 5-10 uM incubated for 48 hrs by TRAP-staining based assay; format: tissue-based; details: osteoclast, in the assay text read “bone marrow-derived” for “peripheral blood cell-derived”
# Method in brief: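 Osteoclasts were derived from bone marrow of 4–8-week-old C57BL/6J mice, first with M-CSF 100 ng/mL for 48 h, then with M-CSF 30 ng/mL plus RANKL 100 ng/mL. At day 3 of differentiation they were detached with Accutase and seeded on calcium phosphate-coated wells. Next day, compound was added in 0.5% DMSO (8 wells/condition) for 48 h. Four wells were TRAP-stained (pH 5, tartrate, 1.5 h, 37 °C) and osteoclasts counted from images.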
# Osteoclast [2] = assay: Inhibition of resorption activity of mouse peripheral blood cell-derived osteoclasts at 5-10 uM incubated for 48 hrs by Kossa-staining based assay; format: functional, tissue-based; details: dose microM 5-10, time 48.0 hrs, in the assay text read “bone marrow-derived” for “peripheral blood cell-derived”
# Method in brief: (§1)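 Osteoclasts from C57BL/6J mouse bone marrow, M-CSF then M-CSF 30 ng/mL plus RANKL 100 ng/mL. Day-3 cells reseeded on calcium phosphate-coated wells, compound added next day in 0.5% DMSO for 48 h, 8 wells per condition. 4 wells TRAP-stained for osteoclast counts, 4 von Kossa-stained for resorbed area. Activity expressed as resorption normalized to osteoclast number.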
# [3] = target: T1, Dedicator of cytokinesis protein 5 (Homo sapiens, UniProt Q9H7D0); assay: Inhibition of C-terminal 6-histidine tagged human DOCK5 (1212 to 1642 residues) expressed in Escherichia coli assessed as reduction in nucleotide exchange efficiency at 20 to 60 uM by N-methylanthraniloyl-GDP fluorescence based nucleotide exchange assay; details: dose microM 20-60
# Method in brief: (§2)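 Mant-GDP-loaded His-tagged human RAC1 at 2.0 µM with 100 nM DOCK5 (residues 1212-1642) or TRIOGEF1 (R1232-T1550), both E. coli-expressed. Buffer: 50 mM Tris pH 8, 300 mM NaCl, 2 mM MgCl2, 1 mM DTT, 1% DMSO, 25 °C. Reaction started with 100 µM GTP. Fluorescence decay read at ex 360/em 440 nm, kobs by single-exponential fit, compound at 0, 20 or 60 µM, duplicates, as % of activity.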
# [4] = system: Osteoclast (Homo sapiens); assay: Inhibition of resorption activity of human peripheral blood cell-derived osteoclasts at 1-20 uM incubated for 48 hrs by Kossa-staining based assay; details: dose microM 1-20, time 48.0 hrs
# [5] = target: Triple functional domain protein (Homo sapiens) (UniProt O75962); assay: Inhibition of C-terminal 6-histidine tagged human TRIOGEF1 (R1232 to T1550 residues) expressed in Escherichia coli assessed as reduction in nucleotide exchange efficiency at 20 to 60 uM by N-methylanthraniloyl-GDP fluorescence based nucleotide exchange assay; details: dose microM 20-60; method in brief: as §2
# [6] = system: Osteoclast (Homo sapiens); assay: Toxicity in human peripheral blood cell-derived osteoclasts assessed as reduction in osteoclasts number at 20 uM incubated for 48 hrs by TRAP-staining based assay
# Osteoclast [7] = assay: Inhibition of resorption activity of mouse peripheral blood cell-derived osteoclasts at 8 uM incubated for 48 hrs by Kossa-staining based assay; format: functional, tissue-based; details: in the assay text read “bone marrow-derived” for “peripheral blood cell-derived”; method in brief: as §1
# [8] = target: Dedicator of cytokinesis protein 5 (Mus musculus) (UniProt B2RY04); assay: Inhibition of N-terminal GFP tagged mouse DOCK5 expressed in HEK293T cells assessed as reduction in exchange activity at 100 uM incubated for 1 hr by Western blot analysis based Rac-GTP pull-down assay; format: cell-based
# Method in brief: (§3)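 HEK293T cells transiently expressing GFP-tagged DOCK5 DHR2 exchange domain (mouse, or human residues 1212-1642). Treated 1 h with compound in 1% DMSO, then lysed. Rac-GTP pulled down with GST-PakCRIB beads, 45 min at 4 °C, and detected by western blot. Band intensity normalized to lysate protein. Single dose 100 µM; dose-response in 1.5x steps for IC50.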
# [9] = target: Dedicator of cytokinesis protein 5 (Mus musculus) (UniProt B2RY04); assay: Inhibition of DOCK5 in mouse osteoclasts assessed as induction of podosome belt organization defects at 100 uM incubated for 4 hrs by immunofluorescence based assay; details: Osteoclast
# Method in brief: (§4)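 Mouse bone-marrow osteoclasts, differentiated with M-CSF and RANKL on coverslips. Compound added to 100 µM final, 0.5% DMSO, for 4 h. Cells fixed directly, or after medium change and overnight recovery, then stained for vinculin and actin (phalloidin) and viewed by widefield microscopy for podosome belt organization.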
# [10] = target: T1, Dedicator of cytokinesis protein 5; assay: Inhibition of N-terminal GFP tagged human DOCK5 (1212-1642 residues) expressed in HEK293T cells assessed as reduction in exchange activity incubated for 1 hr by Western blot analysis based Rac-GTP pull-down assay; format: cell-based; method in brief: as §3
# [11] = target: Dedicator of cytokinesis protein 5 (Mus musculus) (UniProt B2RY04); assay: Inhibition of DOCK5 in mouse osteoclasts assessed as induction of podosome belt organization defects at 100 uM incubated for 4 hrs followed by compound wash out by overnight recovery by immunofluorescence based assay; format: tissue-based; details: Osteoclast; method in brief: as §4
# Mus musculus [12] = assay: Antiosteoporotic activity in C57BL6/J mouse model of OVX-induced bone loss assessed as trabecular thickness level in femoral metaphysis at 100 ug/kg, sc QD for 4 weeks by histomorphometry (39.96 +/- 5.42 um); format: functional; details: dose 100 µg/kg
# Mus musculus [13] = assay: Antiosteoporotic activity in C57BL6/J mouse model of OVX-induced bone loss assessed as serum CTX-1 level […] at 100 ug/kg, sc QD for 4 weeks (165.38 +/- 54.93 %); format: functional; details: dose 100 µg/kg
# [14] = Toxicity in C57BL6/J mouse model of OVX-induced bone loss assessed as effect on body weight at 100 ug/kg, sc QD for 4 weeks; format: organism-based; details: in vivo, 0.1 mg/kg, 672 h, dose 100 µg/kg
# Mus musculus [15] = assay: Antiosteoporotic activity in C57BL6/J mouse model of OVX-induced bone loss assessed as trabecular bone volume per tissue volume level in femoral metaphysis at 100 ug/kg, sc QD for 4 weeks by histomorphometry (11.67 +/- 2.37%); format: functional; details: dose 100 µg/kg
# [16] = Toxicity in C57BL6/J mouse model of OVX-induced bone loss assessed as effect on bone formation by measuring osteocalcin level at 100 ug/kg, sc QD for 4 weeks […]; format: organism-based; details: in vivo, 0.1 mg/kg, 672 h, dose 100 µg/kg
# [17] = Toxicity in C57BL6/J mouse model of OVX-induced bone loss assessed as effect on bone formation by measuring mineralizing surface per trabecular bone surface level in femoral metaphysis at 100 ug/kg, sc QD for 4 weeks by histomorphometry (27.90 +/ 8.22 %); format: organism-based; details: in vivo, 0.1 mg/kg, 672 h, dose 100 µg/kg
# Mus musculus [18] = assay: Antiosteoporotic activity in C57BL6/J mouse model of OVX-induced bone loss assessed as structure model index level in tibial metaphysis at 100 ug/kg, sc QD for 4 weeks by microCT analysis (1.92 +/- 0.19); format: functional; details: dose 100 µg/kg
# Mus musculus [19] = assay: Antiosteoporotic activity in C57BL6/J mouse model of OVX-induced bone loss assessed as degree of anisotropy (range 0-1) level in tibial metaphysis at 100 ug/kg, sc QD for 4 weeks by microCT analysis (0.53 +/- 0.07); format: functional; details: dose 100 µg/kg
# [20] = Toxicity in C57BL6/J mouse model of OVX-induced bone loss assessed as effect on bone formation by measuring number of osteoblasts per bone surface level in femoral metaphysis at 100 ug/kg, sc QD for 4 weeks by histomorphometry (4.55 +/ 2.53 /mm); format: organism-based; details: in vivo, 0.1 mg/kg, 672 h, dose 100 µg/kg
# Mus musculus [21] = assay: Antiosteoporotic activity in C57BL6/J mouse model of OVX-induced bone loss assessed as trabecular bone volume per tissue volume level in tibial metaphysis at 100 ug/kg, sc QD for 4 weeks by microCT analysis (17.49 +/- 2.91 %); format: functional; details: dose 100 µg/kg
# [22] = Toxicity in C57BL6/J mouse model of OVX-induced bone loss assessed as effect on bone formation by measuring osteoblast surface per trabecular bone surface level in femoral metaphysis at 100 ug/kg, sc QD for 4 weeks by histomorphometry (5.03 +/ 2.92 %); format: organism-based; details: in vivo, 0.1 mg/kg, 672 h, dose 100 µg/kg
# [23] = Toxicity in C57BL6/J mouse model of OVX-induced bone loss assessed as effect on bone formation by measuring mineralizing mineral apposition rate level in femoral metaphysis at 100 ug/kg, sc QD for 4 weeks by histomorphometry (1.62 +/ 0.21 um/d (lcm)); format: organism-based; details: in vivo, 0.1 mg/kg, 672 h, dose 100 µg/kg
# Mus musculus [24] = assay: Antiosteoporotic activity in C57BL6/J mouse model of OVX-induced bone loss assessed as trabecular pattern factor level in tibial metaphysis at 100 ug/kg, sc QD for 4 weeks by microCT analysis (17.17 +/- 3.41 […]); format: functional; details: dose 100 µg/kg
# [25] = Toxicity in C57BL6/J mouse model of OVX-induced bone loss assessed as effect on bone formation by measuring bone formation rate per trabecular bone surface level in femoral metaphysis at 100 ug/kg, sc QD for 4 weeks by histomorphometry ([…]); format: organism-based; details: in vivo, 0.1 mg/kg, 672 h, dose 100 µg/kg
# Mus musculus [26] = assay: Antiosteoporotic activity in C57BL6/J mouse model of OVX-induced bone loss assessed as trabecular separation level in femoral metaphysis at 100 ug/kg, sc QD for 4 weeks by histomorphometry (319.80 +/- 106.52 um); format: functional; details: dose 100 µg/kg
# Mus musculus [27] = assay: Antiosteoporotic activity in C57BL6/J mouse model of OVX-induced bone loss assessed as cortical thickness level in tibial diaphysis at 100 ug/kg, sc QD for 4 weeks by microCT analysis (179.27 +/- 7.57 um); format: functional; details: dose 100 µg/kg
# Mus musculus [28] = assay: Antiosteoporotic activity in C57BL6/J mouse model of OVX-induced bone loss assessed as trabecular number level in femoral metaphysis at 100 ug/kg, sc QD for 4 weeks by histomorphometry (2.99 +/- 0.80 /mm); format: functional; details: dose 100 µg/kg
# Dedicator of cytokinesis protein 5 (Mus musculus), sequence (B2RY04 whole entry, the tested form may be a part): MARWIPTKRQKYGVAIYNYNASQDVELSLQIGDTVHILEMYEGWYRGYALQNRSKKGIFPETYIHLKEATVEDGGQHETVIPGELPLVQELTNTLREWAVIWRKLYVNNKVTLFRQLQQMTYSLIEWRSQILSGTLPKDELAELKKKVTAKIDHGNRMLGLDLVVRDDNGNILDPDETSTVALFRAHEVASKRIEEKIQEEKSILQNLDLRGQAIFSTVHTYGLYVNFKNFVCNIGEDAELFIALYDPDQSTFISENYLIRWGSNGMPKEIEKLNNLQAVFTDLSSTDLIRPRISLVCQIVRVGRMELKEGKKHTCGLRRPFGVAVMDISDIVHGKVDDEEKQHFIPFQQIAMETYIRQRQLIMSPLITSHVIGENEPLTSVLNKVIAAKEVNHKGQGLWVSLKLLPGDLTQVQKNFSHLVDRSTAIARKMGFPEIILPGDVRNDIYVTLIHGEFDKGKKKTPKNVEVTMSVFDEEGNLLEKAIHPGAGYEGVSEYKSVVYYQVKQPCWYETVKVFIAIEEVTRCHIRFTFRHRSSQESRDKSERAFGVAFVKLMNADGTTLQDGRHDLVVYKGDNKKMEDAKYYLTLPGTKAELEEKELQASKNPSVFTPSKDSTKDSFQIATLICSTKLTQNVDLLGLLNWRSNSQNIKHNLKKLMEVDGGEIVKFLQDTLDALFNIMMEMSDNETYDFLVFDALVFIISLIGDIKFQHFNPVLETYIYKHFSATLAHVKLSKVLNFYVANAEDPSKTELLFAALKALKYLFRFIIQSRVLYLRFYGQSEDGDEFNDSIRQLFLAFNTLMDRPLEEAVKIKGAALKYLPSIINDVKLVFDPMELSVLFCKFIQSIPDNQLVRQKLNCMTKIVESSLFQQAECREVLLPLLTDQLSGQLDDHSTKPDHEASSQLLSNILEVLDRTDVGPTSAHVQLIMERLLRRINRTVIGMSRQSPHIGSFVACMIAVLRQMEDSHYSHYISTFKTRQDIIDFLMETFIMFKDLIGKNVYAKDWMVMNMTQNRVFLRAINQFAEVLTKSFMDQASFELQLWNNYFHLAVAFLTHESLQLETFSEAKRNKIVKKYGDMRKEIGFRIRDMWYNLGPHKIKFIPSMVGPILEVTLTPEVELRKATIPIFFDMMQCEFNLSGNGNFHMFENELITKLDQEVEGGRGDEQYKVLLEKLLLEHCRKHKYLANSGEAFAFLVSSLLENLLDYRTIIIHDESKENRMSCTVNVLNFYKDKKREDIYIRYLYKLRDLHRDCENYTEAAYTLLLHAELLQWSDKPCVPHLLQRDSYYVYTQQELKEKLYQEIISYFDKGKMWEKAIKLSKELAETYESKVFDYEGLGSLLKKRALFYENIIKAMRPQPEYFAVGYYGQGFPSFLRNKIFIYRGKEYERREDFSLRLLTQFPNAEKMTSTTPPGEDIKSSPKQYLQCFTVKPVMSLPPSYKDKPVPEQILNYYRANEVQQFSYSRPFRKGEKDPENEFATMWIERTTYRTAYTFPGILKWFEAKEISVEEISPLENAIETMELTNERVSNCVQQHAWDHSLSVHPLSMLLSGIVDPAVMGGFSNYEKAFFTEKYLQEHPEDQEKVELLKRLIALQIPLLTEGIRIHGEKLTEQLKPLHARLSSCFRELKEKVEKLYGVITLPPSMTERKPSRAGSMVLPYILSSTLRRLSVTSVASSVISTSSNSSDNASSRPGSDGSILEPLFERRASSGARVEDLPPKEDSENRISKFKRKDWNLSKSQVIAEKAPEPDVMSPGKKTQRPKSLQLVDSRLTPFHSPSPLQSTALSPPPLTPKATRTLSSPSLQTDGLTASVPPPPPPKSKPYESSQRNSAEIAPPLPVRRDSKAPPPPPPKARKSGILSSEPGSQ
# T1 sequence (Q9H7D0 whole entry, the tested form may be a part): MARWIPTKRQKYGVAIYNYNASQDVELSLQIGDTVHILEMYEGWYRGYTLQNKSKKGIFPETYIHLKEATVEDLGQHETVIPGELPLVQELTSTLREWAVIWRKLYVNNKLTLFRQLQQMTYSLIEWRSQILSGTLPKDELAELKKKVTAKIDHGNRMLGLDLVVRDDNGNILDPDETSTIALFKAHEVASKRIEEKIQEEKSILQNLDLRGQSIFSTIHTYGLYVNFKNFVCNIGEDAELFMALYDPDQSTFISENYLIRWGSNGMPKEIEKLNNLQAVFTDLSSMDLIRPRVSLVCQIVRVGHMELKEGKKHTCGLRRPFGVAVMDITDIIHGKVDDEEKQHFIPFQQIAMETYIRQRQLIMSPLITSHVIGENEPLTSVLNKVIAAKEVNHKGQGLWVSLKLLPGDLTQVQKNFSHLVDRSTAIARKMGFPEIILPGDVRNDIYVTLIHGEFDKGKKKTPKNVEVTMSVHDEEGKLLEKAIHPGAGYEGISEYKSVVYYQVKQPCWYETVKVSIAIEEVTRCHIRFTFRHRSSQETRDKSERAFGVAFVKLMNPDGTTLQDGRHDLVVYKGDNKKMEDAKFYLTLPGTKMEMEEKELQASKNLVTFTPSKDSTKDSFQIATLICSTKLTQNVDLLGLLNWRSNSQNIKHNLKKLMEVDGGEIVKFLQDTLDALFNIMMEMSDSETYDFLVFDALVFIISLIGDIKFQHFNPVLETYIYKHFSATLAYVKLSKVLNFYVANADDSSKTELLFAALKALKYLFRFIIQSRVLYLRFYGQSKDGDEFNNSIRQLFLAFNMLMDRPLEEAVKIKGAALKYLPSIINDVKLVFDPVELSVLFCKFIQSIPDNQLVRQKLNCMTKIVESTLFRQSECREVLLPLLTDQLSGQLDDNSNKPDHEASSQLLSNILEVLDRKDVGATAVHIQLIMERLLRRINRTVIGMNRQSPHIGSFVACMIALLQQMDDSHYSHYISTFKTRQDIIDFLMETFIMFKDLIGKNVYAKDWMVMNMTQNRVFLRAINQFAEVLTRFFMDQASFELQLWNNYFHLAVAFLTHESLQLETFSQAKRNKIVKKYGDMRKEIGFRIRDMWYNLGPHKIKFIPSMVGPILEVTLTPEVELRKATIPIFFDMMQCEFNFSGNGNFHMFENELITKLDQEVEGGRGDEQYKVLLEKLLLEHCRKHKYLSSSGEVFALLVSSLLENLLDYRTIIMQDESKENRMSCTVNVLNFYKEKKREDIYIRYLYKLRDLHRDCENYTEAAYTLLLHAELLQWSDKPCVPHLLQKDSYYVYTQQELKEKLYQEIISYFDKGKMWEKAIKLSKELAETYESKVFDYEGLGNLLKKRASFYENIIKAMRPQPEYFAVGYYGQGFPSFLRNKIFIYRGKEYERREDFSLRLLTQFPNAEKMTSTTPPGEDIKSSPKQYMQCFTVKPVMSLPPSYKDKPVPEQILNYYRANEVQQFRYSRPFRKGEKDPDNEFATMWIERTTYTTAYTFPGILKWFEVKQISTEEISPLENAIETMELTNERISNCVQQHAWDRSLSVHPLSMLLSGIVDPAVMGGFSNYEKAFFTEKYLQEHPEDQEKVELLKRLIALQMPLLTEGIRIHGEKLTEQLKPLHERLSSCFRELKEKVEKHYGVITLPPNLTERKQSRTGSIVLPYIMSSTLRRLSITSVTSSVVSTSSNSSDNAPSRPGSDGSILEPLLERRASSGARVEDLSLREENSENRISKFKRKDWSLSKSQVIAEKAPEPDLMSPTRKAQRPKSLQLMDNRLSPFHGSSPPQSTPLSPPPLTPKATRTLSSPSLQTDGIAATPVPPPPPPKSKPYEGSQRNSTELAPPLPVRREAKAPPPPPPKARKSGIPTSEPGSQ
smiles,measurement,setting,value
COc1ccc(N2CCC3(CCN(Cc4cccc(Cl)c4)C3)C2=O)cc1C (stereo unspecified),Activity,[1],Toxic
same,inhibition,Osteoclast [2],Active
same,inhibition,[3],inactive
O=C1N(c2cccc(F)c2)CCC12CCN(Cc1cccc(Cl)c1)C2 (stereo unspecified),Activity,[1],Toxic
same,inhibition,Osteoclast [2],Active
same,inhibition,[3],inactive
NCCCC(O)(P(=O)(O)O)P(=O)(O)O,inhibition,[4],Active
O=S1(=O)N(c2ccccc2)C[C@H](O)[C@]12CCN(Cc1ccc(Cl)c(Cl)c1)C2 (racemic),inhibition,[5],inactive
same,inhibition,Osteoclast [2],Active
same,inhibition,[4],Active
same,inhibition,[3],67%
same,Activity,[6],Toxic
O=S1(=O)N(c2ccccc2)C[C@H](O)[C@]12CCN(Cc1cccc(Cl)c1)C2 (racemic),inhibition,Osteoclast [7],Active
same,inhibition,[8],Active
same,inhibition,[9],Active
same,inhibition,Osteoclast [2],Active
same,IC50,[10],24 µM
same,inhibition,[3],inactive
same,inhibition,[11],inactive
COc1ccc(CN2CC[C@@]3(C2)[C@@H](O)CN(c2ccccc2)S3(=O)=O)cc1F (racemic),inhibition,Osteoclast [2],Active
same,inhibition,[3],inactive
Cn1cc(CN2CC[C@@]3(C2)[C@@H](O)CN(c2ccccc2)S3(=O)=O)c2ccccc21 (racemic),inhibition,Osteoclast [2],Active
same,inhibition,[3],inactive
O=S1(=O)N(c2ccccc2)C[C@H](O)[C@]12CCN(Cc1ccc3c(c1)CCC3)C2 (racemic),inhibition,Osteoclast [2],Active
same,inhibition,[3],inactive
O=S1(=O)N(c2ccccc2)C[C@H](O)[C@]12CCN(Cc1ccccc1Cl)C2 (racemic),inhibition,Osteoclast [2],Active
same,inhibition,[3],inactive
O=S1(=O)N(c2ccccc2)C[C@H](O)[C@]12CCN(Cc1cnc3ccccc3c1)C2 (racemic),inhibition,Osteoclast [2],Active
same,inhibition,[3],inactive
O.O=P(O)(O)C(O)(Cn1ccnc1)P(=O)(O)O [ZOLEDRONIC ACID],Activity,Mus musculus [12],44.8 µm
same,Activity,Mus musculus [13],73.18%
same,Activity,[14],Non-Toxic
same,Activity,Mus musculus [15],26.19%
same,Activity,[16],42.55%
same,Activity,[17],8.51%
same,Activity_index,Mus musculus [18],-1.36
same,Activity_index,Mus musculus [19],0.25
same,Activity,[20],0.54 /millimeter
same,Activity,Mus musculus [21],43.96%
same,Activity,[22],0.52%
same,Activity,[23],1.11 micrometer/day
same,Activity,Mus musculus [24],-35.6 1/mm
same,Activity,[25],34.28 um3/um2/yr
same,Activity,Mus musculus [26],132.16 um
same,Activity,Mus musculus [27],189.5 um
same,Activity,Mus musculus [28],5.92 /millimeter
